Activity, IC50 and inhibition data for one compound are collected here from ChEMBL document CHEMBL3877296, “Design, synthesis, and biological evaluation of novel alkylsulfanyl-1,2,4-triazoles as cis-restricted combretastatin A-4 analogues” (Eur J Med Chem, 2017).

A short description of test [1]: Cell cycle arrest in human PC3 cells assessed as G2/M phase accumulation after 48 hrs by propidium iodide staining based flow cytometry. In kind it is functional. Conditions: PC-3. The procedure, abridged:
(§1)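 PC-3 cells were grown overnight in dishes to about 70% confluence, then exposed to three compound concentrations. Cells were trypsinized, washed in PBS, fixed overnight in 75% ice-cold ethanol, RNase-treated at 37 °C for 30 min, and stained with propidium iodide. Phase percentages (sub-G1, G0/G1, S, G2/M) were read by flow cytometry against untreated cells.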
(A flow cytometer gives signals particle by particle.)

Test [2] in a line: Cell cycle arrest in human PC3 cells assessed as S phase accumulation at 3 uM after 12 hrs by propidium iodide staining based flow cytometry (reference value: 31.7%). To be noted: PC-3. In kind it is functional. An outline of the steps: as §1
Test [3] in a line: Cell cycle arrest in human PC3 cells assessed as subG1 phase accumulation at 6 uM after 12 hrs by propidium iodide staining based flow cytometry (reference value: 0.29%). To be noted: PC-3. The class given is functional. An outline of the steps:
as §1

Test [4] in a line: Cell cycle arrest in human PC3 cells assessed as G2/M phase accumulation at 12 uM after 12 hrs by propidium iodide staining based flow cytometry (reference value: 15.81%). To be noted: PC-3. In kind it is functional. An outline of the steps: as §1
Test [5] in a line: Cell cycle arrest in human PC3 cells assessed as G0/G1 phase accumulation at 6 uM after 12 hrs by propidium iodide staining based flow cytometry (reference value: 51.58%). In kind it is functional. Conditions: PC-3. The procedure, abridged:
as §1

Test [6] can be described thus: Cell cycle arrest in human PC3 cells assessed as S phase accumulation at 12 uM after 12 hrs by propidium iodide staining based flow cytometry (reference value: 31.7%). The class given is functional. To be noted: PC-3. The procedure, abridged: as §1
Test [7] can be described thus: Cell cycle arrest in human PC3 cells assessed as subG1 phase accumulation at 3 uM after 12 hrs by propidium iodide staining based flow cytometry (reference value: 0.29%). The class given is functional. Conditions: PC-3. The procedure, abridged: as §1
Test [8] is described as follows: Cytotoxicity against human PC3 cells assessed as growth inhibition after 48 hrs by MTT assay. To be noted: PC-3, 48 h. The class given is functional, cell-based. An outline of the steps: (§2)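 Cells were kept in DMEM with 10% FBS and seeded at 5000 cells/well, then attached for 24 h at 37 °C. Compounds came from 20 mM DMSO stocks, serially diluted in medium, with 0.1% DMSO as vehicle control. After 48 h at 37 °C, MTT (5 mg/mL) was added for 4 h, formazan dissolved in DMSO and A570 read. IC50 was fitted from % inhibition versus control, mean of three independent experiments.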
On the technique in general: Tetrazolium dyes change colour on reduction, which living cells bring about.

The nature of test [9]: Cell cycle arrest in human PC3 cells assessed as G0/G1 phase accumulation at 12 uM after 12 hrs by propidium iodide staining based flow cytometry (reference value: 51.58%). Conditions: PC-3. The class given is functional. The procedure, abridged: as §1
Test [10] is described as follows: Cytotoxicity against human HT-29 cells assessed as growth inhibition after 48 hrs by MTT assay. To be noted: HT-29, 48 h. The class given is functional, cell-based. The procedure, abridged: as §2
Test [11] can be described thus: Cytotoxicity against human HCT116 cells assessed as growth inhibition after 48 hrs by MTT assay. In kind it is functional, cell-based. To be noted: HCT-116, 48 h. An outline of the steps:
as §2

The species named for a further test is Sus scrofa. The test is described as follows: Inhibition of porcine brain tubulin polymerization at 10 uM in presence of GTP by spectrophotometric method relative to control. The procedure, abridged: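 Tubulin was purified from pig brain microtubule protein by three temperature-driven assembly/disassembly cycles, then phosphocellulose chromatography. Polymerization ran in PEM buffer (100 mM PIPES, 1 mM MgCl2, 1 mM EGTA) with 1 mM GTP and 5% glycerol at 37 °C, followed by light scattering at 340 nm. Percent inhibition came from plateau absorbance, with a DMSO negative control and a CA-4 reference run the same day.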

Test [12] is described as follows: Cell cycle arrest in human PC3 cells assessed as G2/M phase accumulation at 3 uM after 12 hrs by propidium iodide staining based flow cytometry (reference value: 15.81%). In kind it is functional. To be noted: PC-3. An outline of the steps:
as §1

The nature of test [13]: Cell cycle arrest in human PC3 cells assessed as subG1 phase accumulation at 12 uM after 12 hrs by propidium iodide staining based flow cytometry (reference value: 0.29%). The class given is functional. To be noted: PC-3. An outline of the steps: as §1
A short description of test [14]: Cell cycle arrest in human PC3 cells assessed as S phase accumulation at 6 uM after 12 hrs by propidium iodide staining based flow cytometry (reference value: 31.7%). In kind it is functional. Conditions: PC-3. The procedure, abridged:
as §1

A short description of test [15]: Cell cycle arrest in human PC3 cells assessed as G2/M phase accumulation at 6 uM after 12 hrs by propidium iodide staining based flow cytometry (reference value: 15.81%). In kind it is functional. To be noted: PC-3. The procedure, abridged: as §1
Test [16] can be described thus: Cell cycle arrest in human PC3 cells assessed as G0/G1 phase accumulation at 3 uM after 12 hrs by propidium iodide staining based flow cytometry (reference value: 51.58%). The class given is functional. Conditions: PC-3. The procedure, abridged:
as §1

Test [17] can be described thus: Cytotoxicity against human HepG2 cells assessed as growth inhibition after 48 hrs by MTT assay. In kind it is functional, cell-based. To be noted: HepG2, 48 h. The procedure, abridged:
as §2

Broadly, the IC50 is the concentration that gives 50% inhibition. Broadly, the inhibition is the percentage by which the read-out fell short of the control. For `COc1ccc(-n2c(SCC(=O)Nc3ccc(Cl)cc3)nnc2-c2cc(OC)c(OC)c(OC)c2)cc1`, the Activity result in test [1] is “Dose-dependent effect”; in [2], 30.8%; in test [3], 0.62%; in test [4], 34.8%; in test [5] it was 46%; in test [6] it was 27.1%. The Activity in [7] was determined as 0.43%; in [9], 37.8%; in [12], 20.1%; in test [13], 0.37%; in test [14], 31.7%; in [15], 24.2%. The Activity in test [16] was found to be 48%. Moreover, the 50% inhibitory concentration (IC50) in [8] was 6.29 µM; in [10], 58 µM; in test [11] it was above 60 µM; in test [17] it was above 60 µM. Moreover, the inhibition in the test filed under Sus scrofa is 31%.
